From ChEMBL document CHEMBL3865799, “Synthesis of a series of novel dihydroartemisinin monomers and dimers containing chalcone as a linker and their anticancer activity” (Eur J Med Chem, 2016)

Legend:
[1] = Cytotoxicity against human MIAPaCa2 cells assessed as cell growth inhibition at 50 uM after 48 hrs by MTT assay; type: functional; conditions: MIA PaCa-2, 48 h, read-out: GI
In short: (§1)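 Adherent lines at 70–75% confluence, grown at 37 °C in 5% CO2 with 10% FCS. Exposed 48 h to compound in DMSO (vehicle <0.2% v/v). MTT dye added 3 h before termination; formazan dissolved in DMSO, OD 570 nm with 620 nm reference. Growth inhibition expressed as % of untreated; IC50 taken from the dose series.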

[2] = Lipophilicity, log P of the compound; type: physicochemical; conditions: octanol/water
[3] = Cytotoxicity against human HL60 cells assessed as cell growth inhibition at 30 uM after 48 hrs by MTT assay; type: functional; conditions: HL-60, 48 h, read-out: GI
In short: (§2)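 HL-60 suspension cells, 1.5 × 10^4 per well, grown at 37 °C in 5% CO2 with 10% FCS. Treated 48 h with compound in DMSO (vehicle <0.2% v/v). MTT added 3 h before the end. Formazan dissolved in DMSO and read at 570 nm (reference 620 nm). % growth inhibition computed against untreated cells; IC50 taken from the concentration series.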

[4] = Cytotoxicity against human MIAPaCa2 cells assessed as cell growth inhibition at 30 uM after 48 hrs by MTT assay; type: functional; conditions: MIA PaCa-2, 48 h, read-out: GI; in short: as §1
[5] = Cytotoxicity against human LS180 cells assessed as cell growth inhibition at 50 uM after 48 hrs by MTT assay; type: functional; conditions: LS180, 48 h, read-out: GI; in short: as §1
[6] = Cytotoxicity against human PC3 cells assessed as cell growth inhibition at 30 uM after 48 hrs by MTT assay; type: functional; conditions: PC-3, 48 h, read-out: GI; in short: as §1
[7] = Aqueous solubility of the compound at pH 7; type: physicochemical
[8] = Cytotoxicity against human PC3 cells assessed as cell growth inhibition at 50 uM after 48 hrs by MTT assay; type: functional; conditions: PC-3, 48 h, read-out: GI; in short: as §1
[9] = Cytotoxicity against human HepG2 cells assessed as cell growth inhibition at 50 uM after 48 hrs by MTT assay; type: functional; conditions: HepG2, 48 h, read-out: GI; in short: as §1
[10] = Cytotoxicity against human LS180 cells assessed as cell growth inhibition at 30 uM after 48 hrs by MTT assay; type: functional; conditions: LS180, 48 h, read-out: GI; in short: as §1
[11] = Cytotoxicity against human HL60 cells assessed as cell growth inhibition at 50 uM after 48 hrs by MTT assay; type: functional; conditions: HL-60, 48 h, read-out: GI; in short: as §2
[12] = Cytotoxicity against human HepG2 cells assessed as cell growth inhibition at 30 uM after 48 hrs by MTT assay; type: functional; conditions: HepG2, 48 h, read-out: GI; in short: as §1
[13] = Cytotoxicity against human HepG2 cells assessed as cell growth inhibition after 48 hrs by MTT assay; type: functional, cell-based; conditions: HepG2, 48 h; in short: as §1
[14] = Cytotoxicity against human LS180 cells assessed as cell growth inhibition after 48 hrs by MTT assay; type: functional, cell-based; conditions: LS180, 48 h; in short: as §1

C[C@H]1[C@@H](OCCOc2ccc(/C=C/C(=O)c3ccc(Cl)cc3)cc2)O[C@@H]2O[C@@]3(C)CC[C@H]4[C@H](C)CC[C@@H]1[C@@]24OO3
inhibition of growth at 50 µM [1]: 62.8%
logP [2]: 5.34 to 7.45
inhibition of growth at 30 µM [3]: 89.4%
inhibition of growth at 30 µM [4]: 54.4%
inhibition of growth at 50 µM [5]: 45.6%
inhibition of growth at 30 µM [6]: 38.7%
solubility [7]: < 10 µg/mL
inhibition of growth at 50 µM [8]: 41.8%
inhibition of growth at 50 µM [9]: 25.1%
inhibition of growth at 30 µM [10]: 42.1%
inhibition of growth at 50 µM [11]: 93.2%
inhibition of growth at 30 µM [12]: 19.7%

COc1ccc(C(=O)/C=C/c2ccc(OCCO[C@H]3O[C@@H]4O[C@@]5(C)CC[C@H]6[C@H](C)CC[C@@H]([C@H]3C)[C@@]46OO5)cc2)cc1Cl
inhibition of growth at 50 µM [1]: 52.2%
logP [2]: 5.34 to 7.45
inhibition of growth at 30 µM [3]: 93.4%
inhibition of growth at 30 µM [4]: 51.1%
inhibition of growth at 50 µM [5]: 45.4%
inhibition of growth at 30 µM [6]: 40.3%
solubility [7]: < 10 µg/mL
inhibition of growth at 50 µM [8]: 42.7%
inhibition of growth at 50 µM [9]: 32.3%
inhibition of growth at 30 µM [10]: 41.6%
inhibition of growth at 50 µM [11]: 93.8%
inhibition of growth at 30 µM [12]: 26.7%

COc1ccc(/C=C/C(=O)c2ccc(OCCO[C@H]3O[C@@H]4O[C@@]5(C)CC[C@H]6[C@H](C)CC[C@@H]([C@H]3C)[C@@]46OO5)cc2)c(OC)c1
inhibition of growth at 50 µM [1]: 41.7%
logP [2]: 5.34 to 7.45
inhibition of growth at 30 µM [3]: 83.5%
inhibition of growth at 30 µM [4]: 24.8%
inhibition of growth at 50 µM [5]: 29.6%
inhibition of growth at 30 µM [6]: 38.2%
solubility [7]: < 10 µg/mL
inhibition of growth at 50 µM [8]: 46.9%
inhibition of growth at 50 µM [9]: 25.1%
inhibition of growth at 30 µM [10]: 27.5%
inhibition of growth at 50 µM [11]: 85.7%
inhibition of growth at 30 µM [12]: 18.2%

C[C@H]1[C@@H](OCCOc2ccc(/C=C/C(=O)c3cccc(O)c3)cc2)O[C@@H]2O[C@@]3(C)CC[C@H]4[C@H](C)CC[C@@H]1[C@@]24OO3
inhibition of growth at 50 µM [1]: 51.1%
logP [2]: 5.34 to 7.45
inhibition of growth at 30 µM [3]: 77.7%
inhibition of growth at 30 µM [4]: 44.1%
inhibition of growth at 50 µM [5]: 39.3%
inhibition of growth at 30 µM [6]: 47.6%
solubility [7]: < 10 µg/mL
inhibition of growth at 50 µM [8]: 49.5%
inhibition of growth at 50 µM [9]: 38.3%
inhibition of growth at 30 µM [10]: 31.1%
inhibition of growth at 50 µM [11]: 76.5%
inhibition of growth at 30 µM [12]: 33.6%

COc1cccc2c1C(=O)c1c(O)c3c(c(O)c1C2=O)C[C@@](O)(C(=O)CO)C[C@@H]3O[C@H]1C[C@H](N)[C@H](O)[C@H](C)O1 [DOXORUBICIN]
IC50 [13]: 540 nM
IC50 [14]: 840 nM

C[C@H]1[C@@H](OCCOc2cccc(C(=O)/C=C/c3cn(CCO[C@H]4O[C@@H]5O[C@@]6(C)CC[C@H]7[C@H](C)CC[C@@H]([C@H]4C)[C@@]57OO6)c4ccccc34)c2)O[C@@H]2O[C@@]3(C)CC[C@H]4[C@H](C)CC[C@@H]1[C@@]24OO3
inhibition of growth at 50 µM [1]: 49.4%
logP [2]: 5.34 to 7.45
inhibition of growth at 30 µM [3]: 81.5%
inhibition of growth at 30 µM [4]: 47.1%
inhibition of growth at 50 µM [5]: 37.8%
inhibition of growth at 30 µM [6]: 46.3%
solubility [7]: < 10 µg/mL
inhibition of growth at 50 µM [8]: 48.7%
inhibition of growth at 50 µM [9]: 28.7%
inhibition of growth at 30 µM [10]: 36.2%
inhibition of growth at 50 µM [11]: 83.2%
inhibition of growth at 30 µM [12]: 25.4%

C[C@H]1[C@@H](OCCOc2ccc(/C=C/C(=O)c3ccc(OCCO[C@H]4O[C@@H]5O[C@@]6(C)CC[C@H]7[C@H](C)CC[C@@H]([C@H]4C)[C@@]57OO6)cc3)cc2)O[C@@H]2O[C@@]3(C)CC[C@H]4[C@H](C)CC[C@@H]1[C@@]24OO3
inhibition of growth at 50 µM [1]: 49.1%
logP [2]: 5.34 to 7.45
inhibition of growth at 30 µM [3]: 85.6%
inhibition of growth at 30 µM [4]: 45.1%
inhibition of growth at 50 µM [5]: 49.5%
inhibition of growth at 30 µM [6]: 44.2%
solubility [7]: < 10 µg/mL
inhibition of growth at 50 µM [8]: 47.6%
inhibition of growth at 50 µM [9]: 47.8%
inhibition of growth at 30 µM [10]: 45.8%
inhibition of growth at 50 µM [11]: 87.9%
inhibition of growth at 30 µM [12]: 40.9%

Cc1cc(C(=O)/C=C/c2ccc(OCCO[C@H]3O[C@@H]4O[C@@]5(C)CC[C@H]6[C@H](C)CC[C@@H]([C@H]3C)[C@@]46OO5)cc2)ccc1OCCO[C@H]1O[C@@H]2O[C@@]3(C)CC[C@H]4[C@H](C)CC[C@@H]([C@H]1C)[C@@]24OO3
inhibition of growth at 50 µM [1]: 49.2%
logP [2]: 5.34 to 7.45
inhibition of growth at 30 µM [3]: 68.9%
inhibition of growth at 30 µM [4]: 44.3%
inhibition of growth at 50 µM [5]: 23.5%
inhibition of growth at 30 µM [6]: 6.4%
solubility [7]: < 10 µg/mL
inhibition of growth at 50 µM [8]: 23.5%
inhibition of growth at 50 µM [9]: 20.7%
inhibition of growth at 30 µM [10]: 7.1%
inhibition of growth at 50 µM [11]: 70.4%
inhibition of growth at 30 µM [12]: 13.6%

COc1ccc(C(=O)/C=C/c2ccc(OCCO[C@H]3O[C@@H]4O[C@@]5(C)CC[C@H]6[C@H](C)CC[C@@H]([C@H]3C)[C@@]46OO5)cc2)c(OC)c1
inhibition of growth at 50 µM [1]: 46.8%
logP [2]: 5.34 to 7.45
inhibition of growth at 30 µM [3]: 89.3%
inhibition of growth at 30 µM [4]: 44.1%
inhibition of growth at 50 µM [5]: 74.1%
inhibition of growth at 30 µM [6]: 47.4%
solubility [7]: < 10 µg/mL
inhibition of growth at 50 µM [8]: 49.8%
inhibition of growth at 50 µM [9]: 28.9%
inhibition of growth at 30 µM [10]: 63.3%
inhibition of growth at 50 µM [11]: 89.5%
inhibition of growth at 30 µM [12]: 27.3%

C[C@H]1[C@@H](OCCOc2ccc(/C=C/C(=O)c3ccccc3Cl)cc2)O[C@@H]2O[C@@]3(C)CC[C@H]4[C@H](C)CC[C@@H]1[C@@]24OO3
inhibition of growth at 50 µM [1]: 61.1%
logP [2]: 5.34 to 7.45
inhibition of growth at 30 µM [3]: 91.8%
inhibition of growth at 30 µM [4]: 55.1%
inhibition of growth at 50 µM [5]: 57.5%
inhibition of growth at 30 µM [6]: 52.4%
solubility [7]: < 10 µg/mL
inhibition of growth at 50 µM [8]: 56.1%
inhibition of growth at 50 µM [9]: 25.2%
inhibition of growth at 30 µM [10]: 56.7%
inhibition of growth at 50 µM [11]: 92.9%
inhibition of growth at 30 µM [12]: 23.8%
